Test results published in ChEMBL document CHEMBL1137720, “New acyclic nucleosides analogues as potential analgesic, anti-inflammatory, anti-oxidant and anti-microbial derived from pyrimido[4,5-b]quinolines” (2009).

Key:
Mus musculus [1] = species: Mus musculus; experiment: Analgesic activity in Swiss mouse assessed as reaction time after 60 mins by hot plate test; assay type: functional
Outline: (§1)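 Swiss mice of both sexes, 25–30 g, were housed at 22 ± 1 °C on a 12 h light/dark cycle with free access to diet and water. Hot-plate testing followed Turner's method.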

Escherichia coli = experiment: Antibacterial activity against Escherichia coli ATCC 23566 at 100 ug/disk after 24 to 48 hrs by agar disk diffusion method; assay type: functional; settings: read-out: DIZ
Outline: (§2)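 Agar disc diffusion used sterile 5 mm filter-paper discs loaded with 100 µg per disc, with DMSO as solvent. Plates were incubated 24–28 h at 37 °C and inhibition zone diameters measured: 6–10 mm slight, 11–15 mm moderate, >15 mm high. For MIC, discs carried varying amounts, and MIC was the lowest amount giving no visible growth.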

Rattus norvegicus [2] = experiment: Antiinflammatory activity in Sprague-Dawley rat assessed as inhibition of carrageenan-induced paw edema after 3 hrs; assay type: functional
Outline: (§3)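 Adult female Sprague-Dawley rats, 150–180 g, were used (n = 6 per group). Paw volume increase after carrageenan was read at 1, 2, 3 and 4 h. % edema inhibition was calculated against untreated controls. The reference drug was given orally at 10 mg/kg as an aqueous suspension.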

Rattus norvegicus [3] = experiment: Antiinflammatory activity in Sprague-Dawley rat assessed as inhibition of carrageenan-induced paw edema after 1 hr; assay type: functional; outline: as §3
Candida albicans = experiment: Antimicrobial activity against Candida albicans ATCC 14053 at 100 ug/disk after 5 days by agar disk diffusion method; assay type: functional; settings: ATCC 14053, 120 h, read-out: DIZ
[4] = Antioxidant activity in Sprague-Dawley rat erythrocytes assessed as ABTS-induced hemolysis after 1 hr; assay type: functional, Erythrocyte; design: concentration or dose not given beside the values
[5] = Antioxidant activity assessed as inhibition of ABTS-oxidation in 0.1 M phosphate buffer at pH 7; assay type: functional
Outline: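 ABTS (60 µM, 2 mL) was mixed with MnO2 (25 mg/mL) in 0.1 M phosphate buffer pH 7, then shaken, centrifuged and filtered. Radical solution A734 was set to about 0.5. MeOH/buffer served as negative control.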

Aspergillus fumigatus = experiment: Antimicrobial activity against Aspergillus fumigatus ATCC 96918 at 100 ug/disk after 5 days by agar disk diffusion method; assay type: functional; settings: ATCC 96918, 120 h, read-out: DIZ
Staphylococcus aureus = experiment: Antibacterial activity against Staphylococcus aureus ATCC 25923 at 100 ug/disk after 24 to 48 hrs by agar disk diffusion method; assay type: functional; settings: read-out: DIZ; outline: as §2
Mus musculus [6] = species: Mus musculus; experiment: Analgesic activity in Swiss mouse assessed as reaction time after 30 mins by hot plate test; assay type: functional; outline: as §1
Mus musculus [7] = species: Mus musculus; experiment: Analgesic activity in Swiss mouse assessed as reaction time after 90 mins by hot plate test; assay type: functional; outline: as §1
Rattus norvegicus [8] = experiment: Antiinflammatory activity in Sprague-Dawley rat assessed as inhibition of carrageenan-induced paw edema after 4 hrs; assay type: functional; outline: as §3
Pseudomonas aeruginosa = experiment: Antibacterial activity against Pseudomonas aeruginosa ATCC 10145 at 100 ug/disk after 24 to 48 hrs by agar disk diffusion method; assay type: functional; settings: read-out: DIZ; outline: as §2
Rattus norvegicus [9] = experiment: Antiinflammatory activity in Sprague-Dawley rat assessed as inhibition of carrageenan-induced paw edema after 2 hrs; assay type: functional; outline: as §3
Nucleic Acid = experiment: Inhibition of bleomycin-induced DNA damage assessed as absorbance at 532 nm after 1 hr at 37 degC; assay type: nucleic-acid assay
Outline: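 The 0.5 mL reaction contained calf thymus DNA (0.5 mg/mL), bleomycin sulfate (0.05 mg/mL), MgCl2 (5 mM), FeCl3 (50 µM) and compound at varying concentrations. After 1 h at 37 °C, the reaction was stopped with EDTA. TBA (1%) and HCl (25%) were added, followed by 10 min at 80 °C. After centrifugation, DNA damage was read as A532.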

Rattus norvegicus [10] = experiment: Antiinflammatory activity in Sprague-Dawley rat assessed as inhibition of carrageenan-induced paw edema at 10 mg/kg, po after 3 hrs; assay type: functional; outline: as §3
Rattus norvegicus [11] = experiment: Antiinflammatory activity in Sprague-Dawley rat assessed as inhibition of carrageenan-induced paw edema at 10 mg/kg, po after 4 hrs; assay type: functional; outline: as §3
Rattus norvegicus [12] = experiment: Antiinflammatory activity in Sprague-Dawley rat assessed as inhibition of carrageenan-induced paw edema at 10 mg/kg, po after 1 hr; assay type: functional; outline: as §3
Rattus norvegicus [13] = species: Rattus norvegicus; experiment: animal or person; settings: Sprague-Dawley, po, 2 h, read-out: INH

SMILES | Activity (Mus musculus [1]) | zone of inhibition at 100 µg/disc (Escherichia coli) | inhibition (INH) (Rattus norvegicus [2]) | inhibition (INH) (Rattus norvegicus [3]) | zone of inhibition at 100 µg/disc (Candida albicans) | Activity [4] | inhibition [5] | zone of inhibition at 100 µg/disc (Aspergillus fumigatus) | zone of inhibition at 100 µg/disc (Staphylococcus aureus) | Activity (Mus musculus [6]) | Activity (Mus musculus [7]) | inhibition (INH) (Rattus norvegicus [8]) | zone of inhibition at 100 µg/disc (Pseudomonas aeruginosa) | inhibition (INH) (Rattus norvegicus [9]) | deltaA (Nucleic Acid) | inhibition in vivo at 10 mg/kg (Rattus norvegicus [10]) | inhibition in vivo at 10 mg/kg (Rattus norvegicus [11]) | inhibition in vivo at 10 mg/kg (Rattus norvegicus [12]) | inhibition in vivo at 10 mg/kg (Rattus norvegicus [13])
CC(=O)OC[C@@H](OC(C)=O)[C@@H](OC(C)=O)[C@@H](OC(C)=O)[C@@H](OC(C)=O)c1n[nH]c2nc3nc4c(c(-c5ccc(Cl)cc5)c3c(=O)n12)CCC/C4=C\c1ccc(Cl)cc1 | 2.667 s | 14 mm | 13.28% | 18.75% | 11 mm | 8.18% | 40.7% | 12 mm | 13 mm | 2.483 s | 2.633 s | 19.57% | 12 mm | 14.8% |  |  |  |  | 
CC(=O)Oc1ccccc1C(=O)O [ASPIRIN] | 7.683 s |  |  |  |  |  |  |  |  | 5.1 s | 8.65 s |  |  |  |  |  |  |  | 
O=c1c2c(-c3ccc(Cl)cc3)c3c(nc2nc2[nH]nc([C@H](O)[C@H](O)[C@H](O)CO)n12)/C(=C/c1ccc(Cl)cc1)CCC3 | 5.35 s | 18 mm | 39.06% | 46.88% | 13 mm | 3.42% | 68.8% | 13 mm | 22 mm | 3.55 s | 6.667 s | 39.81% | 18 mm | 40.58% | 0.045 |  |  |  | 
CC(=O)OC[C@@H](OC(C)=O)[C@@H](OC(C)=O)[C@H](/C=N/Nc1nc2nc3c(c(-c4ccc(Cl)cc4)c2c(=O)n1OC(C)=O)CCC/C3=C\c1ccc(Cl)cc1)OC(C)=O | 3.483 s | 14 mm | 26.09% | 15.62% | 7 mm | 6.06% | 40.7% | 11 mm | 11 mm | 3.5 s | 4.033 s | 26.56% | 13 mm | 20.37% |  |  |  |  | 
O=c1c2c(-c3ccc(Cl)cc3)c3c(nc2nc2[nH]nc([C@@H](O)[C@H](O)[C@H](O)CO)n12)/C(=C/c1ccc(Cl)cc1)CCC3 | 5.933 s | 20 mm | 45.31% | 40.62% | 12 mm | 3.51% | 66.7% | 16 mm | 20 mm | 3.6 s | 8.433 s | 46.67% | 19 mm | 52% | 0.05 |  |  |  | 
O=C(O)c1cn(C2CC2)c2cc(N3CCNCC3)c(F)cc2c1=O [CIPROFLOXACIN] |  |  |  |  |  |  |  |  | 24 mm |  |  |  | 24 mm |  |  |  |  |  | 
COc1ccc2c(c1)c(CC(=O)O)c(C)n2C(=O)c1ccc(Cl)cc1 [INDOMETHACIN] |  |  |  |  |  |  |  |  |  |  |  |  |  |  |  | 65.2% | 57.8% | 50% | 58%
